Legend:
[1] = Tested for the velocity of 2.8 mM compound relative to that of 2.8 mM MgATP in the assay
Procedure, shortened: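 E. coli TK substrate test. 0.5 h after adding inhibitor, the mixture was diluted to 2.8 mM derivative in thymidine assay medium without ATP and with 1.42 mM MnCl2. Incubated 15 min at 37 °C, in the linear range. [14C]TMP formed was compared with that from 2.8 mM ATP under the same conditions.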

[2] = target: Thymidine kinase (Escherichia coli) (UniProt P23331); experiment: Compound was tested for the initial inhibition of thymidine kinase by 1.4 mM compound in the presence of 5.7 mM ATP
[3] = target: T1, Hexokinase-3 (Rattus norvegicus) (UniProt P27926); experiment: Time dependent inhibition of Hexokinase type III activity after 6 hr, at 22 degrees celsius, at 5 mM compound
T1 sequence (whole entry): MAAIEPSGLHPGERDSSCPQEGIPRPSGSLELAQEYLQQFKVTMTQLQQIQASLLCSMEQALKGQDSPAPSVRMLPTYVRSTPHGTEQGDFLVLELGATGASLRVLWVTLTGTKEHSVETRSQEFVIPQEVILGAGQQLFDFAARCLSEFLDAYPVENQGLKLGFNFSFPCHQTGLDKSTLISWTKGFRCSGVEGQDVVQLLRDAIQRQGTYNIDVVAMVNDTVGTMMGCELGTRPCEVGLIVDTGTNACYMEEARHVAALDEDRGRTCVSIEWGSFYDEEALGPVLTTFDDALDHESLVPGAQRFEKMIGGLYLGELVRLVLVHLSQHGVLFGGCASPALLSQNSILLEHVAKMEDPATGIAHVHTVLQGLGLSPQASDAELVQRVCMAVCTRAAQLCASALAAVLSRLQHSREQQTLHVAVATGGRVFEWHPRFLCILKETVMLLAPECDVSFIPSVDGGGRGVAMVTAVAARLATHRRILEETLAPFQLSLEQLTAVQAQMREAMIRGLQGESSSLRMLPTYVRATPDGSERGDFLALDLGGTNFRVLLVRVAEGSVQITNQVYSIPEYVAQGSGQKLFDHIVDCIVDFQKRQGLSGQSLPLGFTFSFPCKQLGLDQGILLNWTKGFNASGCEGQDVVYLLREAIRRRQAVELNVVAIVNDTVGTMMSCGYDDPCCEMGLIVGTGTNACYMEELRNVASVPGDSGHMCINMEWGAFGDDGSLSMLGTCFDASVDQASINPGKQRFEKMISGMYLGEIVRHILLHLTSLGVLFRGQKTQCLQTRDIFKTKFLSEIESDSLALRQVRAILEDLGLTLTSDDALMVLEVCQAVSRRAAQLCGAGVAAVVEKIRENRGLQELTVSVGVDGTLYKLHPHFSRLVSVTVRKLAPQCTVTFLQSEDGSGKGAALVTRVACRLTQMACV

[4] = target: T2, Hexokinase-2 (Rattus norvegicus) (UniProt P27881); experiment: Time dependent inhibition of hexokinase 2 activity after 6 h, at 5 mM compound
T2 sequence (whole entry): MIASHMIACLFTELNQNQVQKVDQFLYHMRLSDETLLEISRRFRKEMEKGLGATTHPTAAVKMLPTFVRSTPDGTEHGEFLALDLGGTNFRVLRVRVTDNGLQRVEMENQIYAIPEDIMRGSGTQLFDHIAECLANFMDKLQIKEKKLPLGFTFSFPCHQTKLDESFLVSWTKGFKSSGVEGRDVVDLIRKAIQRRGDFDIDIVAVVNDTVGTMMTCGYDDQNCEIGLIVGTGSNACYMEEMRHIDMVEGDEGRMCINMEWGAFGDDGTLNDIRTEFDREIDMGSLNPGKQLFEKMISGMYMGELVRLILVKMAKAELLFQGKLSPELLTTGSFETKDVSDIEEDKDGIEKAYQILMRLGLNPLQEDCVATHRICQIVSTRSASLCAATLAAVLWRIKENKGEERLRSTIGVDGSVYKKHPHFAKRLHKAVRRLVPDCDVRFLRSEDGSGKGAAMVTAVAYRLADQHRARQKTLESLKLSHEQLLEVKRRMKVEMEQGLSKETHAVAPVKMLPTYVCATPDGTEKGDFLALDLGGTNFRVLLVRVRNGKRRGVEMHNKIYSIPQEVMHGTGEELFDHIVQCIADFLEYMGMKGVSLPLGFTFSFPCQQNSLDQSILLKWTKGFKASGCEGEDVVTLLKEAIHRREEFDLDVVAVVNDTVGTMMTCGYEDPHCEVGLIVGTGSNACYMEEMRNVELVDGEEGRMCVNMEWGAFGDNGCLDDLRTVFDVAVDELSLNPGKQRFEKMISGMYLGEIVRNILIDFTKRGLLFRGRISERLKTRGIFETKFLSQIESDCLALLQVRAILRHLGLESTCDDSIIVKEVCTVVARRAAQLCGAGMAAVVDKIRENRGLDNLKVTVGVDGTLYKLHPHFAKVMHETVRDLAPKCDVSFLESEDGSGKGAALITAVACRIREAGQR

[5] = target: Thymidine kinase (Escherichia coli) (UniProt P23331); experiment: Compound tested for the loss of thymidine kinase activity from Escherichia coli after 6 hr at 0 degrees C at 10 mM
[6] = tested on: Saccharomyces cerevisiae; experiment: Time dependent inhibition of hexokinase activity after 6 hr, at 22 degrees celsius, with 5 mM ATP derivative in yeast.
[7] = target: T1, Hexokinase-3 (Rattus norvegicus); experiment: Time dependent inhibition of Hexokinase type III activity after 6 h, at 22 degrees celsius, at 5 mM
[8] = target: Thymidine kinase (Escherichia coli) (UniProt P23331); experiment: Compound was tested for the loss of thymidine kinase activity from Escherichia coli after 6 hr at 0 degrees C at 10 mM
[9] = target: T3, Hexokinase-1 (Rattus norvegicus) (UniProt P05708); experiment: Time dependent inhibition of Hexokinase type I activity after 6 h, at 22 degrees celsius, at 5 mM compound
T3 sequence (whole entry): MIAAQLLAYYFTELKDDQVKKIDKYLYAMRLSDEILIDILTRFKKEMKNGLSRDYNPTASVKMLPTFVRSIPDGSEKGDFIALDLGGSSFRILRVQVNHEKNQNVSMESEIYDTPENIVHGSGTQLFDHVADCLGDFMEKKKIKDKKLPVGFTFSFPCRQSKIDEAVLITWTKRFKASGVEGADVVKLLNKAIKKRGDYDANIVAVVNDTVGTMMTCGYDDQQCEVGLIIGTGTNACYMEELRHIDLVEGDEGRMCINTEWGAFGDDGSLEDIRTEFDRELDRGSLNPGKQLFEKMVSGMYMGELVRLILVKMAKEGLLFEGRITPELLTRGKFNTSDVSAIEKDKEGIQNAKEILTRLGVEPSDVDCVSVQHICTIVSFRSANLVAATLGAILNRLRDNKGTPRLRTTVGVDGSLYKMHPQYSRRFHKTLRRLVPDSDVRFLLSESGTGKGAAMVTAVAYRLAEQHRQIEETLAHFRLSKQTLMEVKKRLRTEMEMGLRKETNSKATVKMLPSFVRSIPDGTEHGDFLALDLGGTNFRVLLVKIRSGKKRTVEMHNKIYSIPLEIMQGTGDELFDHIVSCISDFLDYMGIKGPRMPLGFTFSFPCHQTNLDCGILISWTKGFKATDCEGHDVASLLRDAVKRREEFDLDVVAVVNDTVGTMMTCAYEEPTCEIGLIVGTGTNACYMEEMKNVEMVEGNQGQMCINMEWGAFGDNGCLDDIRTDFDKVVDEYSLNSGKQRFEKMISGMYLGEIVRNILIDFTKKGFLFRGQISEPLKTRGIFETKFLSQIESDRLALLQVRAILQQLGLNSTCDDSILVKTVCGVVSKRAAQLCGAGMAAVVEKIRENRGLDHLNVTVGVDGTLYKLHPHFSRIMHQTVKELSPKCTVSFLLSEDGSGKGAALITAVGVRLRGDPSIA

[10] = target: T2, Hexokinase-2 (Rattus norvegicus); experiment: Substrate activity against Rat hexokinase II as 1:1 Mg complex at 5.0 mM
Procedure, shortened: (§1)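 Hexokinase activity read at 22 °C as A340 change, coupled to glucose-6-phosphate dehydrogenase, in 0.05 M Tris-HCl pH 7.6 with 6.6 mM MgCl2, 10 mM α-D-glucose and 0.93 mM NADP. Donor was 5.0 mM MgATP derivative (1:1 Mg complex) in place of ATP. Yeast HK was isoelectric-focused. Rat HK I and III came from electrofocused liver extract, HK II from dialysed muscle extract.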

[11] = tested on: Saccharomyces cerevisiae; experiment: Compound was tested for time dependent inhibition of hexokinase activity after 6 hr, at 22 degrees celsius, with 5 mM ATP derivative in yeast hexokinase
[12] = target: T3, Hexokinase-1 (Rattus norvegicus); experiment: Substrate activity for rat hexokinase I as 1:1 Mg complex at 5.0 mM; procedure, shortened: as §1
[13] = tested on: Saccharomyces cerevisiae; experiment: Substrate activity against yeast hexokinase as 1:1 Mg complexes at 5.0 mM; procedure, shortened: as §1
[14] = target: T1, Hexokinase-3 (Rattus norvegicus); experiment: Substrate activity for rat hexokinase III as 1:1 Mg complex at 5.0 mM; procedure, shortened: as §1
[15] = target: Thymidine kinase (Escherichia coli) (UniProt P23331); experiment: Compound was tested for the lose of thymidine kinase activity after 6 h, at 0 degrees celsius, with 10 mM ATP derivative. values were expressed in percent
[16] = target: Thymidine kinase (Escherichia coli) (UniProt P23331); experiment: Compound was tested for the initial inhibition of thymidine kinase by 1.4 mM compound in the presence of 5.7 mM ATP in Escherichia coli
[17] = target: T2, Hexokinase-2 (Rattus norvegicus); experiment: Time dependent inhibition of hexokinase 2 activity after 6 h, at 10 mM compound
[18] = target: T1, Hexokinase-3 (Rattus norvegicus); experiment: Time dependent inhibition of Hexokinase type III activity after 6 h, at 0 degrees celsius, at 10 mM
[19] = target: T3, Hexokinase-1 (Rattus norvegicus); experiment: Time dependent inhibition of Hexokinase type I activity after 6 h, at 0 degrees celsius, at 10 mM compound
[20] = target: T3, Hexokinase-1 (Rattus norvegicus); experiment: Time dependent inhibition of Hexokinase, type I activity after 6 h, at 22 degrees celsius, at 5 mM compound
[21] = target: Thymidine kinase (Escherichia coli) (UniProt P23331); experiment: Compound was tested for the loss of Thymidine kinase activity from Escherichia coli after 6 h at 0 degrees C at 10 mM
[22] = tested on: Saccharomyces cerevisiae; experiment: Compound was tested for time dependent inhibition of hexokinase activity after 6 h at 22 degrees celsius, with 5 mM compound in yeast hexokinase
[23] = target: Thymidine kinase (Escherichia coli) (UniProt P23331); experiment: Compound was tested for the initial inhibition of Thymidine kinase by 1.4 mM compound in the presence of 5.7 mM ATP
[24] = Extent of inactivation caused by the compound was reported.; type: functional

Chain of Thymidine kinase (Escherichia coli) (P23331 whole entry, looked up): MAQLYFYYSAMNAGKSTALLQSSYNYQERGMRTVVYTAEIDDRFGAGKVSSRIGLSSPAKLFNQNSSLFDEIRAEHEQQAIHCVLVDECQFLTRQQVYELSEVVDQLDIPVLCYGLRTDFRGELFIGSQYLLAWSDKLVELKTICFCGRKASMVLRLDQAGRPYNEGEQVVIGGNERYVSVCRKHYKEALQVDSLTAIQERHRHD

Row | SMILES | Velocity [1] | inhibition [2] | inhibition [4] | inhibition [7] | inhibition [9] | Relative velocity [10] | Relative velocity [12] | Relative velocity [13] | Relative velocity [14] | further results
1 | O=C(CI)NCCCCNc1ncnc2c1ncn2[C@@H]1O[C@H](COP(=O)(O)OP(=O)(O)OP(=O)(O)O)[C@@H](O)[C@H]1O | 68% | 39% | 0% | – | – | – | – | – | – | inhibition [3]: 0%; inhibition [5]: 0%; inhibition [6]: 0%
2 | O=C(CI)NCCCCCC(=O)NCCCCCCNc1ncnc2c1ncn2[C@@H]1O[C@H](COP(=O)(O)OP(=O)(O)OP(=O)(O)O)[C@@H](O)[C@H]1O | 37% | 8% | 0% | 0% | 0% | 0.63 | 1.25 | 1.02 | 1.37 | inhibition [8]: 0%; inhibition [11]: 0%
3 | O=C(CI)NCCNc1ncnc2c1ncn2[C@@H]1O[C@H](COP(=O)(O)OP(=O)(O)OP(=O)(O)O)[C@@H](O)[C@H]1O | 35% | – | 0% | 0% | 0% | 0.34 | 0.58 | 0.75 | 0.5 | inhibition [15]: 0%; inhibition [16]: 3%; inhibition [11]: 0%
4 | O=C(CI)NCC(=O)NCCCCCCNc1ncnc2c1ncn2[C@@H]1O[C@H](COP(=O)(O)OP(=O)(O)OP(=O)(O)O)[C@@H](O)[C@H]1O | 63% | – | – | – | – | 0.63 | 0.92 | 0.52 | 2.06 | inhibition [17]: 0%; inhibition [18]: 0%; inhibition [19]: 0%
5 | O=C(CI)NCCCNc1ncnc2c1ncn2[C@@H]1O[C@H](COP(=O)(O)OP(=O)(O)OP(=O)(O)O)[C@@H](O)[C@H]1O | 32% | – | 0% | 0% | – | – | – | – | – | inhibition [20]: 0%; inhibition [21]: 0%; inhibition [22]: 0%; inhibition [23]: 6%
6 | NC(=O)CI.Nc1ncnc2c1ncn2[C@@H]1O[C@H](COP(=O)(O)OP(=O)(O)OP(=O)(O)O)[C@@H](O)[C@H]1O | – | – | 7% | 0% | 5% | – | – | – | – | inhibition [22]: 0%
7 | O=C(CI)NCCCCCCNc1ncnc2c1ncn2[C@@H]1O[C@H](COP(=O)(O)OP(=O)(O)OP(=O)(O)O)[C@@H](O)[C@H]1O | – | 0% | 35% | – | – | – | – | – | – | inhibition [3]: 33%; inhibition [5]: 0%; Inactivation [24]: > 90%
8 | O=C(CI)NCCCCCCCNc1ncnc2c1ncn2[C@@H]1O[C@H](COP(=O)(O)OP(=O)(O)OP(=O)(O)O)[C@@H](O)[C@H]1O | 38% | – | 30% | 20% | 20% | – | – | – | – | inhibition [15]: 0%; inhibition [16]: 10%; inhibition [6]: 22%

Source: ChEMBL document CHEMBL1122206, “Use of adenine nucleotide derivatives to assess the potential of exo-active-site-directed reagents as species- or isozyme-specific enzyme inactivators. 5. Interactions of adenosine 5'-triphosphate derivatives with rat pyruvate kinases, Escherichia coli thymidine kinase, and yeast and rat …” (1982)
